ChEMBL document CHEMBL1126560, “Endothelin-1 analogues substituted at both position 18 and 19: highly potent endothelin antagonists with no selectivity for either receptor subtype ETA or ETB” (J Med Chem, 1993)
pIC50: −log10 of the molar value.

How the values were obtained:
Mus musculus = species on record: Mus musculus; experiment: Compound induced increase in cystolic free ca+2 concentration in murine peritoneal macrophages was measured; format: functional
Outline: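 Murine peritoneal macrophages from male ICR mice given ip 10% protease peptone 3 days before, adhered 1.5 h at 37 °C, fura-2 AM loaded (4 μM, 24 °C, 1.5 h). Fura-2 fluorescence ratio (340/380 nm excitation, 505 nm emission) at 37 °C. Compound at 100 nM; rise expressed as % of 100 nM ET-1 response.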

[1] = molecular target: T1, Endothelin receptor type B (Bos taurus, UniProt P28088); experiment: Tested for the competitive binding versus [125I]- ET-1 determined in bovine cerebrum membrane for Endothelin B receptor; format: cell membranes
T1 sequence (P28088 whole entry): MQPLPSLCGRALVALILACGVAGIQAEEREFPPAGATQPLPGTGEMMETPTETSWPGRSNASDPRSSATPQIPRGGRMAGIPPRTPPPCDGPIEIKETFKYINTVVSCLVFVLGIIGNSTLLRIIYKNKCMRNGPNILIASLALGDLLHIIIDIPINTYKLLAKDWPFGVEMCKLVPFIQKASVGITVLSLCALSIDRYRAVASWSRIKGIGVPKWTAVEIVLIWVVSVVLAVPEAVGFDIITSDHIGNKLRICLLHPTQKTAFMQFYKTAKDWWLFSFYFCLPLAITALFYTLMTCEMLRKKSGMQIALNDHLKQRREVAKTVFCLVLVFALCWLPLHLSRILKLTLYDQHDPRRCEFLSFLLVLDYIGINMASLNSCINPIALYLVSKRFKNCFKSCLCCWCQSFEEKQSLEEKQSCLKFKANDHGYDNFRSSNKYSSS
Outline: (§1)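 Membranes (porcine cardiac ventricle at 12 μg/mL for ETA; bovine cerebrum at 150 μg/mL for ETB) in pH 7.2 Tris/EGTA/Mg acetate/0.1% BSA buffer with protease inhibitors. Incubated with 100 pM [125I]ET-1 and varied compound for 1 h at 25 °C, then filtered and counted by gamma counter. IC50 given as mean ± SEM of ≥3 determinations.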

Endothelin-1 receptor [2] = molecular target: T2, Endothelin-1 receptor (Sus scrofa, UniProt Q29010); experiment: Tested for the competitive binding versus [125I]- ET-1 determined in porcine cardiac ventricular membrane for Endothelin A receptor; outline: as §1
T2 sequence (Q29010 whole entry): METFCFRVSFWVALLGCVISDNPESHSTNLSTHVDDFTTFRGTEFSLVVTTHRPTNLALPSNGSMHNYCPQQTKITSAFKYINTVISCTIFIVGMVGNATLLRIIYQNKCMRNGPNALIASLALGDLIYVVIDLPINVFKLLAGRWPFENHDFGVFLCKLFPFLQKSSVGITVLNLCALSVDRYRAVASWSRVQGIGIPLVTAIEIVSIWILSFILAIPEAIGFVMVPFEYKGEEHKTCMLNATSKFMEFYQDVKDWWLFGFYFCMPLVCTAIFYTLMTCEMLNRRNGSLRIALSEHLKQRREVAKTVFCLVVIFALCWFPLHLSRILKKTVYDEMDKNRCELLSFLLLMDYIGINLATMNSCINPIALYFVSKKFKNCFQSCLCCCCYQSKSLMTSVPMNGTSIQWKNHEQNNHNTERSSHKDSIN

Endothelin-1 receptor [3] = molecular target: T2, Endothelin-1 receptor; experiment: ETA receptor antagonist activity was measured by inhibition of ET-1 induced vasoconstriction in isolated porcine coronary artery; format: functional, tissue-based; conditions: read-out: pA2 (converted)
Outline: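 Porcine right coronary artery, endothelium-denuded 2 × 5-mm helical strips in Krebs-Henseleit, 95% O2-5% CO2, 37 °C, isometric tension. Compound added 15 min before cumulative ET-1. Tension normalized to 60 mM KCl. pA2 by van Rossum's method; n in parentheses.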

| SMILES | [Ca2+] increase (Mus musculus) | pIC50 [1] | pIC50 (Endothelin-1 receptor [2]) | Kb (Endothelin-1 receptor [3]) |
| --- | --- | --- | --- | --- |
| CC[C@H](C)[C@H](NC(=O)[C@H](CC(C)(C)C)NC(=O)[C@@H](NC(=O)[C@H](CC(C)C)NC(=O)[C@H](Cc1c[nH]cn1)NC(=O)[C@@H]1CSSC[C@H](N)C(=O)N[C@@H](CO)C(=O)N[C@H]2CSSC[C@H](NC(=O)[C@H](CCC(=O)O)NC(=O)[C@H](CCCCN)NC(=O)[C@H](CC(=O)O)NC(=O)[C@H](CCSC)NC(=O)[C@H](CC(C)C)NC(=O)[C@H](CO)NC(=O)[C@H](CO)NC2=O)C(=O)N[C@@H](C(C)C)C(=O)N[C@@H](Cc2ccc(O)cc2)C(=O)N[C@@H](Cc2ccccc2)C(=O)N1)[C@@H](C)O)C(=O)N[C@@H](Cc1c[nH]c2ccccc12)C(=O)O | 0 | – | – | – |
| CC[C@H](C)[C@H](NC(=O)[C@H](CC(C)C)NC(=O)[C@H](CC(=O)O)NC(=O)[C@H](CC(C)C)NC(=O)[C@H](Cc1c[nH]cn1)NC(=O)[C@@H]1CSSC[C@H](N)C(=O)N[C@@H](CO)C(=O)N[C@H]2CSSC[C@H](NC(=O)[C@H](CCC(=O)O)NC(=O)[C@H](CCCCN)NC(=O)[C@H](CC(=O)O)NC(=O)[C@H](CCSC)NC(=O)[C@H](CC(C)C)NC(=O)[C@H](CO)NC(=O)[C@H](CO)NC2=O)C(=O)N[C@@H](C(C)C)C(=O)N[C@@H](Cc2ccc(O)cc2)C(=O)N[C@@H](Cc2ccccc2)C(=O)N1)C(=O)N[C@@H](Cc1c[nH]c2ccccc12)C(=O)O | – | 9.77 | 9.12 | – |
| CC[C@H](C)[C@H](NC(=O)[C@H](CC1CCCCC1)NC(=O)[C@@H](NC(=O)[C@H](CC(C)C)NC(=O)[C@H](Cc1c[nH]cn1)NC(=O)[C@@H]1CSSC[C@H](N)C(=O)N[C@@H](CO)C(=O)N[C@H]2CSSC[C@H](NC(=O)[C@H](CCC(=O)O)NC(=O)[C@H](CCCCN)NC(=O)[C@H](CC(=O)O)NC(=O)[C@H](CCSC)NC(=O)[C@H](CC(C)C)NC(=O)[C@H](CO)NC(=O)[C@H](CO)NC2=O)C(=O)N[C@@H](C(C)C)C(=O)N[C@@H](Cc2ccc(O)cc2)C(=O)N[C@@H](Cc2ccccc2)C(=O)N1)[C@@H](C)O)C(=O)N[C@@H](Cc1c[nH]c2ccccc12)C(=O)O [listing 1 of 2 here] | 10 | – | – | – |
| CC[C@H](C)[C@H](NC(=O)[C@H](CC(C)C)NC(=O)[C@H](CC(C)C)NC(=O)[C@H](Cc1cnc[nH]1)NC(=O)[C@@H]1CSSC[C@H](N)C(=O)N[C@@H](CO)C(=O)N[C@H]2CSSC[C@H](NC(=O)[C@H](CCC(=O)O)NC(=O)[C@H](CCCCN)NC(=O)[C@H](CC(=O)O)NC(=O)[C@H](CCSC)NC(=O)[C@H](CC(C)C)NC(=O)[C@H](CO)NC(=O)[C@H](CO)NC2=O)C(=O)N[C@@H](C(C)C)C(=O)N[C@@H](Cc2ccc(O)cc2)C(=O)N[C@@H](Cc2ccccc2)C(=O)N1)C(=O)N[C@H](C(=O)N[C@@H](Cc1c[nH]c2ccccc12)C(=O)O)[C@@H](C)CC | – | 9.35 | 8.07 | 5010 nM |
| CC[C@H](C)[C@H](NC(=O)[C@H](CC(=O)O)NC(=O)[C@H](CC(C)C)NC(=O)[C@H](Cc1c[nH]cn1)NC(=O)[C@@H]1CSSC[C@H](NC(=O)[C@H](CCC(=O)O)NC(=O)[C@H](CCCCN)NC(=O)[C@H](CC(=O)O)NC(=O)[C@H](CCSC)NC(=O)[C@H](CC(C)C)NC(=O)[C@H](CO)NC(=O)[C@H](CO)NC(=O)[C@@H]2CSSC[C@H](N)C(=O)N[C@@H](CO)C(=O)N2)C(=O)N[C@@H](C(C)C)C(=O)N[C@@H](Cc2ccc(O)cc2)C(=O)N[C@@H](Cc2ccccc2)C(=O)N1)C(=O)N[C@H](C(=O)N[C@@H](Cc1c[nH]c2ccccc12)C(=O)O)[C@@H](C)CC | 100 | – | – | – |
| CC[C@H](C)[C@H](NC(=O)[C@H](CC(=O)O)NC(=O)[C@H](CC(C)C)NC(=O)[C@H](Cc1cnc[nH]1)NC(=O)[C@@H]1CSSC[C@H](NC(=O)[C@H](CCC(=O)O)NC(=O)[C@H](CCCCN)NC(=O)[C@H](CC(=O)O)NC(=O)[C@H](CCSC)NC(=O)[C@H](CC(C)C)NC(=O)[C@H](CO)NC(=O)[C@H](CO)NC(=O)[C@@H]2CSSC[C@H](N)C(=O)N[C@@H](CO)C(=O)N2)C(=O)N[C@@H](C(C)C)C(=O)N[C@@H](Cc2ccc(O)cc2)C(=O)N[C@@H](Cc2ccccc2)C(=O)N1)C(=O)N[C@H](C(=O)N[C@@H](Cc1c[nH]c2ccccc12)C(=O)O)[C@@H](C)CC | – | 10.03 | 8.23 | – |
| CC[C@H](C)[C@H](NC(=O)[C@H](CC1CCCCC1)NC(=O)[C@@H](NC(=O)[C@H](CC(C)C)NC(=O)[C@H](Cc1c[nH]cn1)NC(=O)[C@@H]1CSSC[C@H](N)C(=O)N[C@@H](CO)C(=O)N[C@H]2CSSC[C@H](NC(=O)[C@H](CCC(=O)O)NC(=O)[C@H](CCCCN)NC(=O)[C@H](CC(=O)O)NC(=O)[C@H](CCSC)NC(=O)[C@H](CC(C)C)NC(=O)[C@H](CO)NC(=O)[C@H](CO)NC2=O)C(=O)N[C@@H](C(C)C)C(=O)N[C@@H](Cc2ccc(O)cc2)C(=O)N[C@@H](Cc2ccccc2)C(=O)N1)[C@@H](C)O)C(=O)N[C@@H](Cc1c[nH]c2ccccc12)C(=O)O [listing 2 of 2 here] | – | 9.38 | 9.21 | 20 nM |
| CC[C@H](C)[C@H](NC(=O)[C@H](CC(=O)O)NC(=O)[C@H](CC(C)C)NC(=O)[C@H](Cc1c[nH]cn1)NC(=O)[C@@H]1CSSC[C@H](N)C(=O)N[C@@H](CO)C(=O)N[C@H]2CSSC[C@H](NC(=O)[C@H](CCC(=O)O)NC(=O)[C@H](CCCCN)NC(=O)[C@H](CC(=O)O)NC(=O)[C@H](CCSC)NC(=O)[C@H](CC(C)C)NC(=O)[C@H](CO)NC(=O)[C@H](CO)NC2=O)C(=O)N[C@@H](C(C)C)C(=O)N[C@@H](Cc2ccc(O)cc2)C(=O)N[C@@H](Cc2ccccc2)C(=O)N1)C(=O)N[C@H](C(=O)N[C@@H](Cc1c[nH]c2ccccc12)C(=O)O)[C@@H](C)CC [ENDOTHELIN] | 100 | 9.92 | 9.82 | – |
| CC[C@H](C)[C@H](NC(=O)[C@H](CC(C)C)NC(=O)[C@@H](NC(=O)[C@H](CC(C)C)NC(=O)[C@H](Cc1c[nH]cn1)NC(=O)[C@@H]1CSSC[C@H](N)C(=O)N[C@@H](CO)C(=O)N[C@H]2CSSC[C@H](NC(=O)[C@H](CCC(=O)O)NC(=O)[C@H](CCCCN)NC(=O)[C@H](CC(=O)O)NC(=O)[C@H](CCSC)NC(=O)[C@H](CC(C)C)NC(=O)[C@H](CO)NC(=O)[C@H](CO)NC2=O)C(=O)N[C@@H](C(C)C)C(=O)N[C@@H](Cc2ccc(O)cc2)C(=O)N[C@@H](Cc2ccccc2)C(=O)N1)[C@@H](C)O)C(=O)N[C@@H](Cc1c[nH]c2ccccc12)C(=O)O [listing 1 of 2 here] | – | 9.77 | 9.38 | 20 nM |
| CC[C@H](C)[C@H](NC(=O)[C@H](CC(C)C)NC(=O)[C@@H](NC(=O)[C@H](CC(C)C)NC(=O)[C@H](Cc1c[nH]cn1)NC(=O)[C@@H]1CSSC[C@H](N)C(=O)N[C@@H](CO)C(=O)N[C@H]2CSSC[C@H](NC(=O)[C@H](CCC(=O)O)NC(=O)[C@H](CCCCN)NC(=O)[C@H](CC(=O)O)NC(=O)[C@H](CCSC)NC(=O)[C@H](CC(C)C)NC(=O)[C@H](CO)NC(=O)[C@H](CO)NC2=O)C(=O)N[C@@H](C(C)C)C(=O)N[C@@H](Cc2ccc(O)cc2)C(=O)N[C@@H](Cc2ccccc2)C(=O)N1)[C@@H](C)O)C(=O)N[C@@H](Cc1c[nH]c2ccccc12)C(=O)O [listing 2 of 2 here] | 28 | – | – | – |
| CC[C@H](C)[C@H](NC(=O)[C@@H](NC(=O)[C@H](CC(C)C)NC(=O)[C@H](Cc1c[nH]cn1)NC(=O)[C@@H]1CSSC[C@H](N)C(=O)N[C@@H](CO)C(=O)N[C@H]2CSSC[C@H](NC(=O)[C@H](CCC(=O)O)NC(=O)[C@H](CCCCN)NC(=O)[C@H](CC(=O)O)NC(=O)[C@H](CCSC)NC(=O)[C@H](CC(C)C)NC(=O)[C@H](CO)NC(=O)[C@H](CO)NC2=O)C(=O)N[C@@H](C(C)C)C(=O)N[C@@H](Cc2ccc(O)cc2)C(=O)N[C@@H](Cc2ccccc2)C(=O)N1)[C@@H](C)O)C(=O)N[C@H](C(=O)N[C@@H](Cc1c[nH]c2ccccc12)C(=O)O)[C@@H](C)CC | – | 9.48 | 9.72 | – |
